Source: ChEMBL document CHEMBL1828610, “Novel peptide-specific quantitative structure-activity relationship (QSAR) analysis applied to collagen IV peptides with antiangiogenic activity” (2011)
Active and inactive are the calls of the source. No cut-off for these calls is given here. Square brackets hold non-standard residues; d marks the D form. Peptide text beside a SMILES is read from it. Abu = CC[C@H](N)C(=O)O

What was measured:
HUVEC [1] = assay: Antiangiogenic activity in human HUVEC cells assessed as inhibition of cell adhesion at 100 uM upto 3 hrs by migration assay; format: functional
Summary of the method: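 HUVEC (passages 2–7, EGM-2, 37°C, 5% CO2) seeded at 25,000 cells/well in single-compartment impedance E-plates with or without peptide at 100 μM; adhesion tracked as change in cell index amplitude over 3 hours. Two biological replicates, each the mean of three same-plate technical replicates; expressed as percent inhibition relative to vehicle control.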

HUVEC [2] = assay: Antiangiogenic activity in human HUVEC cells assessed as inhibition of tube structure formation at 100 uM relative to control; format: functional, cell-based
Summary of the method: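 Wells coated with reduced growth factor basement membrane matrix, gelled 30 minutes at 37 °C; HUVEC seeded on gel at 15,000 cells/well with or without peptide (100 μM), control receiving equal DMSO vehicle. Incubated overnight at 37 °C, 5% CO2; tube structures imaged by camera on inverted microscope.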

HUVEC [3] = assay: Antiangiogenic activity in human HUVEC cells assessed as inhibition of cell proliferation at 100 uM after 72 hrs by WST-1-based colorimetric assay; format: functional
Summary of the method: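 HUVEC (passages 2–7) plated at 2000 cells/well, peptide 100 μM added in fully supplemented medium to adherent cells for 72 hours; WST-1 then applied in serum-free medium for four hours and absorbance read at 450 nm. Two biological replicates, each mean of three technical replicates; percent inhibition relative to vehicle control.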

HUVEC [4] = assay: Antiangiogenic activity in human HUVEC cells assessed as inhibition of cell migration at 50 uM; format: functional
Summary of the method: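 Real-time impedance migration: upper chamber coated with fibronectin (20μg/ml), 45,000 HUVEC/well (passages 2–7) added with or without peptide at 50 μM; fully supplemented medium below as chemoattractant; migration read as cell index from sensors under porous membrane. Duplicate experiments, each averaging three same-plate replicates; percent inhibition versus vehicle control.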

Row | Molecule | inhibition at 100 µM (HUVEC [1]) [%] | inhibition (HUVEC [2]) | inhibition at 100 µM (HUVEC [3]) [%] | inhibition at 50 µM (HUVEC [4]) [%]
1 | CC[C@H](C)[C@H](NC(=O)[C@H](CC(N)=O)NC(=O)[C@@H](NC(=O)[C@H](Cc1ccccc1)NC(=O)[C@H](C)NC(=O)[C@H](Cc1ccccc1)NC(=O)[C@@H]1CCCN1C(=O)[C@H](CCSC)NC(=O)[C@@H](NC(=O)[C@H](CO)NC(=O)[C@H](Cc1ccccc1)NC(=O)[C@H](CCCNC(=N)N)NC(=O)[C@H](CCCNC(=N)N)NC(=O)[C@@H](N)CC(C)C)[C@@H](C)O)[C@@H](C)CC)C(=O)N[C@@H](CC(N)=O)C(=O)N[C@@H](CC(N)=O)C(=O)N[C@H](C(=O)N[C@H](C(=O)N[C@@H](CC(N)=O)C(=O)N[C@@H](Cc1ccccc1)C(=O)O)[C@@H](C)CC)C(C)C | 94.8 | Active | 46.6 | 69.3
2 | CC[C@H](NC(=O)[C@H](Cc1ccccc1)NC(=O)[C@H](CCSC)NC(=O)[C@@H](N)Cc1ccccc1)C(=O)N[C@@H](CC(N)=O)C(=O)N[C@H](C(=O)N[C@@H](CC(N)=O)C(=O)N[C@@H](CC(N)=O)C(=O)N[C@H](C(=O)N[C@@H](CC)C(=O)N[C@@H](CC(N)=O)C(=O)N[C@@H](Cc1ccccc1)C(=O)O)C(C)C)[C@@H](C)CC (H-FMF[Abu]NINNV[Abu]NF-OH) | 66.2 | – | 28.3 | -16.6
3 | CC[C@H](NC(=O)[C@@H](N)Cc1ccccc1)C(=O)N[C@@H](CC(N)=O)C(=O)N[C@H](C(=O)N[C@@H](CC(N)=O)C(=O)O)[C@@H](C)CC (H-F[Abu]NIN-OH) | 3.45 | – | 8.17 | -23.7
4 | CC[C@H](NC(=O)[C@@H](NC(=O)[C@H](CC(N)=O)NC(=O)[C@H](CC(N)=O)NC(=O)[C@@H](NC(=O)[C@H](CC(N)=O)NC(=O)[C@H](CC)NC(=O)[C@@H](N)Cc1ccccc1)[C@@H](C)CC)C(C)C)C(=O)N[C@@H](CC(N)=O)C(=O)O (H-F[Abu]NINNV[Abu]N-OH) | 77.5 | – | 20.6 | 40.4
5 | CC[C@H](NC(=O)[C@H](Cc1ccccc1)NC(=O)[C@H](CCSC)NC(=O)[C@H](C)NC(=O)[C@@H]1CCCN1C(=O)[C@H](CCSC)NC(=O)[C@@H](NC(=O)[C@H](CO)NC(=O)[C@H](Cc1ccccc1)NC(=O)[C@H](CCCNC(=N)N)NC(=O)[C@H](CCCNC(=N)N)NC(=O)[C@@H](N)CC(C)C)[C@@H](C)O)C(=O)N[C@@H](CC(N)=O)C(=O)N[C@H](C(=O)N[C@@H](CC(N)=O)C(=O)N[C@@H](CC(N)=O)C(=O)N[C@H](C(=O)N[C@@H](CC)C(=O)N[C@@H](CC(N)=O)C(=O)N[C@@H](Cc1ccccc1)C(=O)O)C(C)C)[C@@H](C)CC (H-LRRFSTMPAMF[Abu]NINNV[Abu]NF-OH) | 95.6 | – | 65.4 | 99.8
6 | CC[C@H](NC(=O)[C@H](Cc1ccccc1)NC(=O)[C@H](C)NC(=O)[C@H](Cc1ccccc1)NC(=O)[C@@H]1CCCN1C(=O)[C@H](CCSC)NC(=O)[C@@H](NC(=O)[C@H](CO)NC(=O)[C@H](Cc1ccccc1)NC(=O)[C@H](CCCNC(=N)N)NC(=O)[C@H](CCCNC(=N)N)NC(=O)[C@@H](N)CC(C)C)[C@@H](C)O)C(=O)N[C@@H](CC(N)=O)C(=O)N[C@H](C(=O)N[C@@H](CC(N)=O)C(=O)N[C@@H](CC(N)=O)C(=O)N[C@H](C(=O)N[C@@H](CC)C(=O)N[C@@H](CC(N)=O)C(=O)N[C@@H](Cc1ccccc1)C(=O)O)C(C)C)[C@@H](C)CC (H-LRRFSTMPFAF[Abu]NINNV[Abu]NF-OH) | 98.3 | – | 63.6 | 99.6
7 | CC[C@H](NC(=O)[C@H](C)NC(=O)[C@H](CCSC)NC(=O)[C@H](Cc1ccccc1)NC(=O)[C@@H]1CCCN1C(=O)[C@H](CCSC)NC(=O)[C@@H](NC(=O)[C@H](CO)NC(=O)[C@H](Cc1ccccc1)NC(=O)[C@H](CCCNC(=N)N)NC(=O)[C@H](CCCNC(=N)N)NC(=O)[C@@H](N)CC(C)C)[C@@H](C)O)C(=O)N[C@@H](CC(N)=O)C(=O)N[C@H](C(=O)N[C@@H](CC(N)=O)C(=O)N[C@@H](CC(N)=O)C(=O)N[C@H](C(=O)N[C@@H](CC)C(=O)N[C@@H](CC(N)=O)C(=O)N[C@@H](Cc1ccccc1)C(=O)O)C(C)C)[C@@H](C)CC (H-LRRFSTMPFMA[Abu]NINNV[Abu]NF-OH) | 99.3 | – | 65.1 | 99.6
8 | CC[C@H](C)[C@H](NC(=O)[C@H](CC(N)=O)NC(=O)[C@H](CS)NC(=O)[C@H](Cc1ccccc1)NC(=O)[C@H](CCSC)NC(=O)[C@H](Cc1ccccc1)NC(=O)[C@@H]1CCCN1C(=O)[C@H](CCSC)NC(=O)[C@@H](NC(=O)[C@H](CO)NC(=O)[C@H](Cc1ccccc1)NC(=O)[C@H](CCCNC(=N)N)NC(=O)[C@H](CCCNC(=N)N)NC(=O)[C@@H](N)CC(C)C)[C@@H](C)O)C(=O)N[C@@H](CC(N)=O)C(=O)N[C@@H](CC(N)=O)C(=O)N[C@H](C(=O)N[C@@H](CS)C(=O)N[C@@H](CC(N)=O)C(=O)N[C@@H](Cc1ccccc1)C(=O)O)C(C)C (H-LRRFSTMPFMFCNINNVCNF-OH) | 96.2 | – | 67.5 | 91
9 | CC[C@H](NC(=O)[C@H](Cc1ccccc1)NC(=O)[C@H](CCSC)NC(=O)[C@H](Cc1ccccc1)NC(=O)[C@@H]1CCCN1C(=O)[C@H](CCSC)NC(=O)[C@@H](NC(=O)[C@H](CO)NC(=O)[C@H](Cc1ccccc1)NC(=O)[C@H](CCCNC(=N)N)NC(=O)[C@H](CCCNC(=N)N)NC(=O)[C@@H](N)CC(C)C)[C@@H](C)O)C(=O)N[C@@H](CC(N)=O)C(=O)N[C@H](C(=O)N[C@@H](CC(N)=O)C(=O)N[C@@H](CC(N)=O)C(=O)N[C@H](C(=O)N[C@@H](CC)C(=O)N[C@@H](CC(N)=O)C(=O)N[C@@H](Cc1ccccc1)C(=O)O)C(C)C)[C@@H](C)CC (H-LRRFSTMPFMF[Abu]NINNV[Abu]NF-OH) | 98.5 | – | 69.7 | 97
10 | CC[C@H](NC(=O)[C@@H](NC(=O)[C@H](CC(N)=O)NC(=O)[C@H](CC(N)=O)NC(=O)[C@@H](NC(=O)[C@@H](N)CC(N)=O)[C@@H](C)CC)C(C)C)C(=O)N[C@@H](CC(N)=O)C(=O)N[C@@H](Cc1ccccc1)C(=O)O (H-NINNV[Abu]NF-OH) | 70.8 | – | 24.2 | 31.6
11 | CC[C@H](NC(=O)[C@H](Cc1ccccc1)NC(=O)[C@H](CCSC)NC(=O)[C@H](Cc1ccccc1)NC(=O)[C@@H]1CCCN1C(=O)[C@H](CCSC)NC(=O)[C@@H](NC(=O)[C@@H](N)CO)[C@@H](C)O)C(=O)N[C@@H](CC(N)=O)C(=O)N[C@H](C(=O)N[C@@H](CC(N)=O)C(=O)N[C@@H](CC(N)=O)C(=O)N[C@H](C(=O)N[C@@H](CC)C(=O)N[C@@H](CC(N)=O)C(=O)N[C@@H](Cc1ccccc1)C(=O)O)C(C)C)[C@@H](C)CC (H-STMPFMF[Abu]NINNV[Abu]NF-OH) | 6.82 | – | 13.8 | -24.5
12 | H-LNRFSTMPF-OH | 0.32 | – | 6.35 | -16.1
13 | H-LRRFSTMP-OH | -0.14 | Active | 7.02 | -20.1
14 | H-LRRFSTMPFMF-OH | -2.6 | – | 2.97 | -14.2
15 | H-LRRFSTMPFMFANINNVANF-OH | 98.2 | – | 48.6 | 99.6
16 | H-LRRFSTMPFMFGNINNVGNF-OH | 97.8 | – | 25.7 | 87.9
17 | H-LRRFSTMPFMFININNVINF-OH | 98.6 | – | 73.2 | 92.9
18 | H-LRRFSTMPFMFSNINNVSNF-OH | 98 | – | 50.5 | 92.6
19 | H-LRRFSTMPFMFTNINNVTNF-OH | 98.7 | – | 59.1 | 96.1
20 | H-LRRFSTMPFMFVNINNVVNF-OH | 95.1 | Active | 62.2 | 98.8
